The source made the active and inactive calls. The calls are words filed in the database; no cut-off is given here.
What was measured:
[1] = AUC (0 to 7 hrs) in overnight-fasted Wistar rat at 0.1 mg/kg, iv measured upto 7 hrs by quadrupole mass spectrometry coupled UFLC analysis; format: ADME, organism-based; parameters: route intravenous, dose 0.1 mg/kg, time <=7; details: in vivo
Outline: (§1)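 Male Wistar rats, conscious and unrestrained, were given the compound in saline at 4 mL/kg, either as an i.v. bolus via the left jugular vein or by oral gavage. Heparinized blood was drawn from a cannula at set times up to 7 h and the plasma analysed by LC-MS/MS. AUC0–7 and AUC0–∞ came from noncompartmental trapezoidal analysis; mean ± SD, n = 5.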

[2] = Half life in overnight-fasted Wistar rat at 0.1 mg/kg, iv measured upto 7 hrs by quadrupole mass spectrometry coupled UFLC analysis; format: ADME, organism-based; details: in vivo
Outline: (§2)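 Conscious, freely moving male Wistar rats received compound in saline at 4 mL/kg, either i.v. via jugular vein at 0.1 mg/kg or by oral gavage at 0.5 mg/kg. Cannula blood was sampled up to 7 h and plasma measured by LC-MS/MS. Analysis was noncompartmental (trapezoidal AUC); Cmax and tmax were taken as observed, and t1/2 from log-linear terminal regression over at least 3 points. Mean ± SD, n = 5.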

[3] = Oral bioavailability in overnight-fasted Wistar rat at 0.5 mg/kg and measured upto 7 hrs by quadrupole mass spectrometry coupled UFLC analysis; format: ADME, organism-based; details: in vivo; outline: as §2
[4] = Half life in overnight-fasted Wistar rat at 0.5 mg/kg, po measured upto 7 hrs by quadrupole mass spectrometry coupled UFLC analysis; format: ADME, organism-based; details: in vivo; outline: as §2
[5] = AUC (0 to infinity) in overnight-fasted Wistar rat at 0.5 mg/kg, po measured upto 7 hrs by quadrupole mass spectrometry coupled UFLC analysis; format: ADME, organism-based; parameters: route oral, dose 0.5 mg/kg, time <=7; details: in vivo; outline: as §1
SARS-CoV-2 [6] = assay: Antiviral activity against SARS coronavirus 2 infected in African green monkey VeroE6/TMPRSS2 cells upto 10 uM in presence of MDR-1 inhibitor CP-100356 measured after 24 hrs post-infection by qRT-PCR analysis; format: functional, organism-based; details: Severe acute respiratory syndrome coronavirus 2; Vero; dose microM <=10, time 24.0 hrs
[7] = Drug metabolism in human hepatocytes assessed as CYP450-catalysed oxidative pathway mediated metabolite formation at 10 uM incubated upto 2 hrs by LC/UV/MS analysis; format: ADME, cell-based, Hepatocyte
Outline: (§3)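 Hepatocytes were suspended at 6 × 10^5 viable cells/mL in KHB buffer and given compound at 10 μM. Incubation was 0 and 2 h at 37 °C under 5% CO2, stopped with acetonitrile. After centrifugation, supernatant metabolites were analysed by LC/UV/MS.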

[8] = Apparent total clearance in overnight-fasted Wistar rat at 0.5 mg/kg, po measured upto 7 hrs by quadrupole mass spectrometry coupled UFLC analysis; format: ADME, organism-based; details: in vivo, read-out: CLt/F (converted); outline: as §2
Cytochrome P450 2C8 = target: T1, Cytochrome P450 2C8 (Homo sapiens, UniProt P10632); assay: Inhibition of CYP2C8 in human liver microsome at 10 uM; format: toxicity; details: microsomes
T1 sequence (P10632 whole entry): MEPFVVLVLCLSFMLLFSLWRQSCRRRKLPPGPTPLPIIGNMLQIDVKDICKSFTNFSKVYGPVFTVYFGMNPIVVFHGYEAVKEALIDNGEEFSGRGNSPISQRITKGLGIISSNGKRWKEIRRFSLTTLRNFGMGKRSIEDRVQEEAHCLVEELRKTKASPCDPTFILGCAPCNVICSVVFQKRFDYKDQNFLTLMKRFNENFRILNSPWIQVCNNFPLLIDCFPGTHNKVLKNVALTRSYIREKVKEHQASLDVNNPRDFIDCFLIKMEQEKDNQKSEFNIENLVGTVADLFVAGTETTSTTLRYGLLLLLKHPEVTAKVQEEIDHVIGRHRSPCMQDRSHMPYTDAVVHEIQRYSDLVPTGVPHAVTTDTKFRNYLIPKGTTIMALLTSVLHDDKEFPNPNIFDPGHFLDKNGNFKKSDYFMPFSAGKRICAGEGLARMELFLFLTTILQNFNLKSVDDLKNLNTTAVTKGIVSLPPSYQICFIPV
Outline: (§4)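 Human liver microsomes (0.1 mg protein/mL) were mixed with compound at 10 μM and probe substrates in phosphate buffer pH 7.4: tacrine (CYP1A2), paclitaxel (2C8), tolbutamide (2C9), dextromethorphan (2D6) and midazolam (3A4). Reactions were started with an NADPH-generating system, run 10 min at 37 °C and stopped with acetonitrile. Metabolites were measured by LC/MS/MS and activity expressed as % remaining versus the no-inhibitor control.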

[9] = AUC (0 to infinity) in overnight-fasted Wistar rat at 0.1 mg/kg, iv measured upto 7 hrs by quadrupole mass spectrometry coupled UFLC analysis; format: ADME, organism-based; parameters: route intravenous, dose 0.1 mg/kg, time <=7; details: in vivo; outline: as §1
[10] = Cytotoxicity against African green monkey Vero cells assessed as cell viability incubated for 24 hrs by MTT assay; format: toxicity, cell-based; details: chlorocebus sabaeus
Outline: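 Vero cells were seeded at 1.0 × 10^4 cells/well and cultured overnight at 37 °C. Compound was added for 24 h, and viability was measured by MTT assay with absorbance at 570 nm.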

[11] = Drug metabolism in human hepatocytes assessed as amide hydrolysis mediated HC-6 metabolite formation at 10 uM incubated upto 2 hrs by LC/UV/MS analysis; format: ADME, cell-based, Hepatocyte; outline: as §3
[12] = Total clearance in overnight-fasted Wistar rat at 0.1 mg/kg, iv measured upto 7 hrs by quadrupole mass spectrometry coupled UFLC analysis; format: ADME, organism-based; details: in vivo; outline: as §2
[13] = Drug metabolism in rat hepatocytes assessed as CYP450-catalysed oxidative pathway mediated metabolite formation at 10 uM incubated upto 2 hrs by LC/UV/MS analysis; format: ADME, cell-based, Hepatocyte; outline: as §3
SARS-CoV-2 [14] = assay: Antiviral activity against SARS coronavirus 2 infected in African green monkey Vero cells assessed as blockade of viral proliferation at 10 uM incubated for 48 hrs by cytopathic effect assay; format: functional, organism-based; details: Severe acute respiratory syndrome coronavirus 2
Cytochrome P450 2D6 = Cytochrome P450 2D6 (Homo sapiens, UniProt P10635); assay: Inhibition of CYP2D6 in human liver microsome at 10 uM; format: toxicity; details: microsomes; outline: as §4
Cytochrome P450 2D6, sequence (P10635 whole entry): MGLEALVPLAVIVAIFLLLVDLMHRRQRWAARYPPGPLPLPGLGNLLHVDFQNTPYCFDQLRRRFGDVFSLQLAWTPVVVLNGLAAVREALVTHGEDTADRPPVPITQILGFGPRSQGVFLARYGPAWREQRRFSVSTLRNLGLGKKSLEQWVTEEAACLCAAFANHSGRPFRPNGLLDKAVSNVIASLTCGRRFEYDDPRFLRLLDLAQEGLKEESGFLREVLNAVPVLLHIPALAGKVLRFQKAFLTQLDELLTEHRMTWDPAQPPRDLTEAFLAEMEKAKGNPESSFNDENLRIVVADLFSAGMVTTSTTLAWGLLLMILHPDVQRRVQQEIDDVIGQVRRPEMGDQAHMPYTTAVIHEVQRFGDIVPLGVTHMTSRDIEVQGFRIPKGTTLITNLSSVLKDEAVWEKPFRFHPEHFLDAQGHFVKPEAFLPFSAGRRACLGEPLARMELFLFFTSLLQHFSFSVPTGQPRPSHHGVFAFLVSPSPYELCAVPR

Cytochrome P450 3A4 = Cytochrome P450 3A4 (Homo sapiens, UniProt P08684); assay: Inhibition of CYP3A4 in human liver microsome at 10 uM; format: toxicity; details: microsomes; outline: as §4
Cytochrome P450 3A4, sequence (P08684 whole entry): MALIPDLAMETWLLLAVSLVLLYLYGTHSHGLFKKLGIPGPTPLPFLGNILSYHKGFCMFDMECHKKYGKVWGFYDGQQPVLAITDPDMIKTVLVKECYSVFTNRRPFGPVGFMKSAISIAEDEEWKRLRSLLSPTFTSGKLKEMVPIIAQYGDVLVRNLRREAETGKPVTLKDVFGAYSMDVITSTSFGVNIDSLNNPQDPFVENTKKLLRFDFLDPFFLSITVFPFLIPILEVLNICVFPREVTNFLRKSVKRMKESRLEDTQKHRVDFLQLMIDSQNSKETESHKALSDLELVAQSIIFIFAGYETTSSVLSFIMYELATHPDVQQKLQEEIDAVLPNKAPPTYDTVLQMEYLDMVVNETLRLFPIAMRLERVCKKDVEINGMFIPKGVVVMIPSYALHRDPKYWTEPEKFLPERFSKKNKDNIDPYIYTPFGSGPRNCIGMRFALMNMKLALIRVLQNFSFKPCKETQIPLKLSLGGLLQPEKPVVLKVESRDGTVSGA

[15] = Inhibition of recombinant C-terminal His-tagged SARS coronavirus 1 3CL protease using Boc-Abu-Tle-Leu-Gln-AMC as substrate incubated for 5 mins by Cheng-Prusoff equation analysis; parameters: species or system Severe acute respiratory syndrome-related coronavirus
Cytochrome P450 2C9 = Cytochrome P450 2C9 (Homo sapiens, UniProt P11712); assay: Inhibition of CYP2C9 in human liver microsome at 10 uM; format: toxicity; details: microsomes; outline: as §4
Cytochrome P450 2C9, sequence (P11712 whole entry): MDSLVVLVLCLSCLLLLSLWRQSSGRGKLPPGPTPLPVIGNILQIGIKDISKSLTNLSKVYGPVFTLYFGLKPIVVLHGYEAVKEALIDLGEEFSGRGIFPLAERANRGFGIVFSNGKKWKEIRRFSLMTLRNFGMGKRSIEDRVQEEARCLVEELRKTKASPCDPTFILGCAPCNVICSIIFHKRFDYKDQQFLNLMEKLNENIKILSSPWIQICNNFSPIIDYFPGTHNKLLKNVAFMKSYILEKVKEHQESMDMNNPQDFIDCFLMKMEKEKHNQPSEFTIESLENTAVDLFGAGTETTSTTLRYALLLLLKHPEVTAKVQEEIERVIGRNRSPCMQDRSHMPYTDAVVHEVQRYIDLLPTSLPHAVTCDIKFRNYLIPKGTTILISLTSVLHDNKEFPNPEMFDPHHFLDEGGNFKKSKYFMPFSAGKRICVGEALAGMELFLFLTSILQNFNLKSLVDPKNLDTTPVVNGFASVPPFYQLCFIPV

[16] = Protein binding in human plasma incubated for 6 hrs by quadrupole mass spectrometry coupled UFLC analysis; format: ADME, cell-free; details: read-out: PPB

COc1cccc2[nH]c(C(=O)N[C@@H](CC(C)C)C(=O)N[C@@H](C[C@@H]3CCNC3=O)C(=O)c3nc4ccccc4s3)cc12
AUC(0-t) [1]: 19.3 ng·h/mL
half-life [2]: 2.97 h
bioavailability [3]: 3.55%
half-life [4]: 9.64 h
AUC(0-inf) [5]: 3.49 ng·h/mL
Activity (SARS-CoV-2 [6]): Active
Drug metabolism [7]: Metabolite_Detected
CL/F [8]: 2650 mL/min/kg
inhibition (INH) (Cytochrome P450 2C8): Active
AUC(0-inf) [9]: 19.7 ng·h/mL
CC50 at 24 h [10]: > 100000 nM
Drug metabolism [11]: Metabolite_Detected
clearance [12]: 107 mL/min/kg
Drug metabolism [13]: Metabolite_Detected
Activity (SARS-CoV-2 [14]): Active
inhibition (INH) (Cytochrome P450 2D6): Active
inhibition (INH) (Cytochrome P450 3A4): Not Active
Ki [15]: 6.3 nM
inhibition (INH) (Cytochrome P450 2C9): Not Active
fraction unbound at 6 h [16]: 0.01
